Active and inactive are the calls of the source. The rule behind the calls is not given here.
Experiments:
[1] = system: ARPE-19; test: Cytoprotective activity against H2O2-induced toxicity in human ARPE19 cells pretreated for 5 hrs followed by H2O2 addition after 19 hrs by CellTiter-blue assay; type: functional, cell-based
Method in brief: (§1)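 ARPE-19 human retinal pigment epithelial cells pre-incubated 5 h with a range of compound concentrations, then given H2O2 at 200 μM. Viability read 19 h after peroxide addition by CellTiter Blue. Expressed as percent of untreated control (100%).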

[2] = system: ARPE-19; test: Cytotoxicity against human ARPE19 cells assessed as reduction in cell viability up to 100 uM after 72 hrs by CellTiter-blue assay; type: cell-based; conditions: arpe-19, 72 h
Method in brief: (§2)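 Inherent toxicity tested on ARPE-19 cells. Compounds at concentrations up to 100 μM for 72 h. Viability read by CellTiter Blue assay.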

[3] = Drug level treated with BSIH assessed as metabolite formation at 500 uM after 24 hrs in presence of H2O2 by 1H-NMR spectroscopic analysis
[4] = Stability of the compound in phosphate buffered saline at pH 7.4 assessed as compound hydrolysis at 100 uM within 20 mins by UV-Vis spectrophotometric analysis; type: physicochemical; conditions: buffer, pH 7.4, 20 min
[5] = Stability of the compound in phosphate buffered saline at pH 7.4 assessed as compound hydrolysis at 100 uM up to 24 hrs by UV-Vis spectrophotometric analysis; type: physicochemical; conditions: buffer, pH 7.4, 24 h
Method in brief: (§3)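 Compound at 100 μM dissolved in PBS pH 7.4 or in minimal essential medium. UV-Vis spectra of freshly prepared and 24-h aged solutions kept at ambient temperature were compared.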

[6] = Stability of the compound in phosphate buffered saline assessed as parent compound remaining at 100 uM at pH 7.4 after 20 mins by UV-vis spectrophotometric analysis; type: physicochemical; conditions: read-out: Stability
[7] = Stability of the compound in phosphate buffered saline assessed as parent compound remaining at 500 uM at pH 7.4 after 20 mins by UV-vis spectrophotometric analysis; type: physicochemical; conditions: read-out: Stability
[8] = Stability of the compound in minimal essential medium assessed as compound hydrolysis at 100 uM at pH 7.4 after 24 hrs by UV-Vis spectrophotometric analysis; method in brief: as §3
[9] = Drug level treated with BSIH in DMSO assessed as metabolite formation at 100 uM at pH 7.4 after overnight incubation in presence of H2O2 by UV-vis spectrometric analysis
[10] = Stability of the compound in minimal essential medium assessed as compound hydrolysis at 100 uM within 24 hrs by UV-Vis spectrophotometric analysis
[11] = Half-life in RPMI media at 100 uM; type: physicochemical
[12] = Stability of the compound in aqueous solvent at 500 uM after 24 hrs in presence of H2O2 by 1H-NMR spectroscopic analysis; type: physicochemical; conditions: buffer
[13] = Stability of the compound in phosphate buffered saline at pH 7.4 assessed as compound hydrolysis at 100 uM after 24 hrs by UV-Vis spectrophotometric analysis; type: physicochemical; conditions: buffer, pH 7.4, 24 h; method in brief: as §3
[14] = Drug metabolism in RPMI media assessed as equilibrium hydrolysis constant at 100 uM; type: physicochemical
[15] = system: ARPE-19; test: Cytotoxicity against human ARPE19 cells assessed as reduction in cell viability at 100 uM after 72 hrs by CellTiter-blue assay relative to control; type: cell-based; conditions: arpe-19, 72 h; method in brief: as §2
[16] = Stability of the compound in D2O/5% DMSO-d6 assessed as parent compound remaining at 500 uM after 1 hr by 1H-NMR spectroscopic analysis; type: physicochemical; conditions: read-out: Stability
[17] = Stability of the compound in Britton-Robinson buffer at pH 2 assessed as parent compound remaining at 100 uM by UV-vis spectrometric analysis; type: physicochemical; conditions: read-out: Stability
[18] = Stability of the compound in minimal essential medium assessed as compound hydrolysis at 100 uM at pH 7.4 within 20 mins by UV-Vis spectrophotometric analysis
[19] = Stability of the compound in Britton-Robinson buffer at pH 12 assessed as parent compound remaining at 100 uM by UV-vis spectrometric analysis; type: physicochemical; conditions: read-out: Stability
[20] = Drug metabolism in phosphate buffered saline at pH 7.4 assessed as formation of SIH by measuring elution time at 100 uM after 24 hrs in presence of H2O2 by LC-MS analysis; type: physicochemical; conditions: buffer, pH 7.4, 24 h
[21] = Drug metabolism in phosphate buffered saline at pH 7.4 assessed as equilibrium hydrolysis constant measured at 1 min interval for 20 mins by UV-vis spectrophotometric method; type: physicochemical; conditions: buffer, pH 7.4, 20 min
[22] = Drug metabolism in phosphate buffered saline at pH 7.4 assessed as formation of salicylaldehyde by measuring retention time at 100 uM after 24 hrs in presence of H2O2 by LC-MS analysis; type: physicochemical; conditions: buffer, pH 7.4, 24 h
[23] = Stability of the compound in Britton-Robinson buffer at pH 8 assessed as parent compound remaining at 100 uM by UV-vis spectrometric analysis; type: physicochemical; conditions: read-out: Stability
[24] = Drug metabolism in DMSO-d6 assessed as formation of hydrazone proton at 10 mM by 1H-NMR spectroscopic analysis; type: physicochemical; conditions: 10000 µM
[25] = Stability of the compound in minimal essential medium assessed as compound hydrolysis at 100 uM at pH 7.4 up to 24 hrs by UV-Vis spectrophotometric analysis; method in brief: as §3
[26] = Drug metabolism in D2O/5% DMSO-d6 assessed as formation of hydrazone proton at 500 uM after 1 hr by 1H-NMR spectroscopic analysis; type: physicochemical
[27] = Drug metabolism in D2O/5% DMSO-d6 assessed as pinacol dissociation by measuring formation of boronic acid form of BASIH at 500 uM after 1 hr by 1H-NMR spectroscopic analysis; type: physicochemical
[28] = Stability of the compound in aqueous solvent assessed as parent compound remaining at 100 uM after 24 hrs in presence of H2O2 by 1H-NMR spectrometric method; type: physicochemical; conditions: aqueous solvent with H2O2; read-out: Stability
[29] = Drug metabolism in phosphate buffered saline at pH 7.4 assessed as formation of isoniazid by measuring elution time at 100 uM after 24 hrs in presence of H2O2 by LC-MS analysis; type: physicochemical; conditions: buffer, pH 7.4, 24 h
[30] = Stability of the compound in Britton-Robinson buffer at pH 4 assessed as parent compound remaining at 100 uM by UV-vis spectrometric analysis; type: physicochemical; conditions: read-out: Stability
[31] = Stability of the compound in Britton-Robinson buffer at pH 6 assessed as parent compound remaining at 100 uM by UV-vis spectrometric analysis; type: physicochemical; conditions: read-out: Stability
[32] = Drug metabolism in D2O/5% DMSO-d6 assessed as formation of aldehyde proton of salicylaldehyde at 500 uM after 1 hr by 1H-NMR spectroscopic analysis; type: physicochemical
[33] = Stability of the compound in Britton-Robinson buffer at pH 10 assessed as parent compound remaining at 100 uM by UV-vis spectrometric analysis; type: physicochemical; conditions: read-out: Stability
[34] = Drug metabolism in DMSO-d6 assessed as formation of pinacol boronic ester form of BSIH at 10 mM by 1H-NMR spectroscopic analysis; type: physicochemical; conditions: 10000 µM
[35] = system: ARPE-19; test: Cytoprotective activity against H2O2-induced toxicity in human ARPE19 cells up to 100 uM pretreated for 5 hrs followed by H2O2 addition after 19 hrs by CellTiter-blue assay; type: functional, cell-based; method in brief: as §1

O=Cc1ccccc1O [SALICYLADEHYDE]
Activity [1]: Dose-dependent effect
Activity [2]: Non-Toxic
Drug metabolism [3]: Metabolite detected

O=C(N/N=C/c1ccccc1B(O)O)c1ccncc1
Stability [4]: Unstable
Stability [5]: Stable
remaining at 20 min, 100 µM [6]: 68%
remaining at 20 min, 500 µM [7]: 84%

O=C(N/N=C/c1ccccc1O)c1ccncc1 [SALINAZID]
Stability [8]: Unstable
Drug metabolism [9]: Metabolite detected
Stability [10]: Unstable
half-life at 100 µM [11]: 2.7 h
Stability [12]: Stable
Activity [1]: Dose-dependent effect
Stability [13]: Stable
K [14]: 5 ×10⁻⁴ M
Activity [15]: 30%

CC1(C)OB(c2ccccc2/C=N/NC(=O)c2ccncc2)OC1(C)C
remaining at 1 h, 500 µM [16]: 80%
remaining at 100 µM [17]: 9%
Stability [4]: Unstable
Stability [18]: Unstable
remaining at 100 µM [19]: 50%
Time [20]: 13 min
Stability [5]: Stable
K [21]: 1.5 ×10⁻⁵ M
Retention_time [22]: 12 min
remaining at 100 µM [23]: 65%
Activity [1]: Dose-dependent effect
Drug metabolism [24]: 8.79 ppm
Stability [25]: Stable
Drug metabolism [26]: Metabolite_Notdetected
Activity [2]: Non-Toxic
Drug metabolism [27]: 1.03 ppm
remaining at 24 h, 100 µM [28]: 25%
Time [29]: 2 min
remaining at 100 µM [30]: 26%
remaining at 100 µM [31]: 36%
Drug metabolism [32]: 9.9 ppm
remaining at 100 µM [33]: 67%
Drug metabolism [34]: 1.34 ppm

O=Cc1ccccc1B(O)O
Activity [1]: Dose-dependent effect
Activity [2]: Non-Toxic

NNC(=O)c1ccncc1 [ISONIAZID]
Activity [35]: inactive
Activity [2]: Non-Toxic
Drug metabolism [3]: Metabolite detected
